This is an account of results in ChEMBL document CHEMBL1687849, “Lauroside B, a megastigmane glycoside from Laurus nobilis (bay laurel) leaves, induces apoptosis in human melanoma cell lines by inhibiting NF-κB activation” (J Nat Prod, 2011).

Structures are written as SMILES. Active and inactive are the calls of the source. No cut-off for these calls is given here.

For data set [1], the system named is A-375. The data set can be described thus: Induction of apoptosis in human A375 cells assessed as early apoptotic cells at 20 uM after 48 hrs by annexin V/propidium iodide based flow cytometry. The format is functional. The method in brief: (§1)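 A375 cells attached overnight, then treated 48 h with test compound (30 μM) or curcumin (20 μM). Adherent and floating cells pooled, washed in PBS and resuspended at 10^6/mL in HEPES pH 7.4/NaCl/CaCl2 binding buffer. 10^5 cells stained 15 min at room temperature in the dark with FITC-annexin V and PI, then flow cytometry. Quadrants scored as early apoptotic, late apoptotic or necrotic. Three experiments.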
A general note: Flow cytometry measures light scatter and fluorescence of single cells or particles in a stream.

The test system of data set [2] is A-375. The data set can be described thus: Induction of apoptosis in human A375 cells assessed as late apoptotic cells at 20 uM after 48 hrs by annexin V/propidium iodide based flow cytometry. In kind it is functional. An outline of the steps:
as §1

For data set [3], the system named is A-375. The data set is described as follows: Induction of apoptosis in human A375 cells assessed as necrotic apoptotic cells at 20 uM after 48 hrs by annexin V/propidium iodide based flow cytometry. In kind it is functional. The method in brief:
as §1

Data set [4] concerns A-375. The data set can be described thus: Antiproliferative activity against human A375 cells at 3 to 30 uM by MTT assay. In kind it is functional, cell-based. Conditions: TDE = time-dependent effect. The method in brief:
(§2)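 Cells grown in DMEM with 10% FBS, glutamine, HEPES and antibiotics at 37 °C, 5% CO2. Seeded at 1×10^4 cells/well and treated at 3, 10 or 30 μM for 24, 48 or 72 h. MTT (5 mg/mL stock) then added for 3 h at 37 °C. Crystals dissolved in 50% DMF/20% SDS pH 4.5; OD read at 620 nm. n = 3, mean ± SEM, ANOVA with Bonferroni.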
A general note: Tetrazolium assays rely on reduction of a dye to a coloured formazan, in cell work by metabolically active cells.

The test system of data set [5] is WM-115. The data set is described as follows: Antiproliferative activity against human WM115 cells at 3 to 30 uM by MTT assay. The format is functional, cell-based. Conditions: TDE = time-dependent effect. An outline of the steps: as §2
Data set [6] has as its system SK-MEL-28. The data set can be described thus: Antiproliferative activity against human SK-MEL-28 cells at 3 to 30 uM by MTT assay. The format is functional, cell-based. Conditions: TDE = time-dependent effect. An outline of the steps:
as §2

Data set [7] concerns A-375. The data set is described as follows: Antiproliferative activity against human A375 cells after 24 to 72 hrs by MTT assay. The format is functional, cell-based. An outline of the steps:
as §2

Data set [8] concerns WM-115. The data set can be described thus: Antiproliferative activity against human WM115 cells after 24 to 72 hrs by MTT assay. In kind it is functional, cell-based. An outline of the steps: as §2
In data set [9] the test system is SK-MEL-28. The data set is described as follows: Antiproliferative activity against human SK-MEL-28 cells after 24 to 72 hrs by MTT assay. In kind it is functional, cell-based. The method in brief: as §2
The subject of data set [10] is A-375. The data set is described as follows: Antiproliferative activity against human A375 cells at 30 uM after 72 hrs by MTT assay. The format is functional. Conditions: A-375, 72 h. The method in brief:
as §2

The test system of data set [11] is WM-115. The data set can be described thus: Antiproliferative activity against human WM115 cells at 30 uM after 72 hrs by MTT assay. In kind it is functional. Conditions: WM-115, 72 h. The method in brief:
as §2

In data set [12] the test system is SK-MEL-28. The data set can be described thus: Antiproliferative activity against human SK-MEL-28 cells at 30 uM after 72 hrs by MTT assay. In kind it is functional. Conditions: SK-MEL-28, 72 h. An outline of the steps:
as §2

Data set [13] in a line: Antiproliferative activity against human NHEM at 3 to 30 uM after 24 to 72 hrs by MTT assay. An outline of the steps: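 Normal human epidermal melanocytes grown in melanocyte growth medium 2. Seeded at 1×10^4 cells/well and treated at 3, 10 or 30 μM for 24, 48 or 72 h. MTT (5 mg/mL stock) then added for 3 h at 37 °C. Formazan dissolved in 50% DMF/20% SDS pH 4.5; absorbance at 620 nm.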

In data set [14] the test system is A-375. The data set is described as follows: Induction of apoptosis in human A375 cells assessed as early apoptotic cells at 30 uM after 48 hrs by annexin V/propidium iodide based flow cytometry. In kind it is functional. An outline of the steps: as §1
Data set [15] relates to A-375. The data set is described as follows: Induction of apoptosis in human A375 cells assessed as late apoptotic cells at 30 uM after 48 hrs by annexin V/propidium iodide based flow cytometry. In kind it is functional. An outline of the steps: as §1
In data set [16] the test system is A-375. The data set is described as follows: Induction of apoptosis in human A375 cells assessed as necrotic apoptotic cells at 30 uM after 48 hrs by annexin V/propidium iodide based flow cytometry. The format is functional. The method in brief: as §1
The subject of data set [17] is A-375. The data set can be described thus: Activation of caspase 3 in human A375 cells assessed as reduction in pro-caspase 3 at 30 uM by Western blot analysis. The format is functional, cell-based. The settings on record: TDE = time-dependent effect. An outline of the steps:
(§3)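 Whole-cell A375 lysates collected 0, 1, 2, 4 and 8 h after 30 μM treatment, made in Tris/HCl pH 7.4 buffer with 0.1% Triton X-100, EDTA, vanadate, PMSF and protease inhibitors. 20 μg protein per lane on SDS-PAGE and nitrocellulose. Probed overnight at 4 °C for pro-caspase-3 and PARP, with β-actin; HRP secondary, ECL detection. Three separate experiments.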

The test system of data set [18] is A-375. The data set is described as follows: Inhibition of NF-kappaB activation in human A375 cells assessed as IkappaB-alpha degradation at 30 uM by Western blot analysis. The format is cell-based. The settings on record: TDE = time-dependent effect. The method in brief:
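A375 cells treated at 30 μM for 1, 2, 4 and 8 h. Cytosolic extracts (40 μg protein) run on SDS-PAGE and transferred to nitrocellulose. Probed overnight at 4 °C for IκB-α, HRP secondary, ECL detection. Three separate experiments.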
In general terms: In western blotting, separated proteins are transferred to a membrane and probed.

Data set [19] has as its system A-375. The data set can be described thus: Inhibition of NF-kappaB DNA binding activity in human A375 cells at 30 uM after 1 hr by electrophoretic mobility shift assay. In kind it is cell-based. The method in brief: (§4)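 A375 cells treated at 30 μM; whole-cell extracts taken at 0, 1, 2, 4, 8 and 24 h. Extract (12 μg protein in 0.1% Triton X-100 buffer) incubated 30 min with 32P-labelled κB probe. Complexes resolved on nondenaturing 4% polyacrylamide gel and quantified by phosphorimaging, normalized to the nonspecific protein-DNA complex in the same lane. Three experiments.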

Data set [20] concerns A-375. The data set can be described thus: Inhibition of NF-kappaB DNA binding activity in human A375 cells at 30 uM after 2 hrs by electrophoretic mobility shift assay. In kind it is cell-based. The method in brief:
as §4

Data set [21] concerns A-375. The data set is described as follows: Inhibition of NF-kappaB DNA binding activity in human A375 cells at 30 uM after 4 hrs by electrophoretic mobility shift assay. The format is cell-based. An outline of the steps:
as §4

For data set [22], the system named is A-375. The data set can be described thus: Inhibition of NF-kappaB DNA binding activity in human A375 cells at 30 uM after 8 hrs by electrophoretic mobility shift assay. The format is cell-based. An outline of the steps:
as §4

In data set [23] the test system is A-375. The data set can be described thus: Inhibition of NF-kappaB DNA binding activity in human A375 cells at 30 uM after 24 hrs by electrophoretic mobility shift assay. The format is cell-based. An outline of the steps:
as §4

A short description of data set [24]: Decrease in NFkappaB-mediated XIAP gene expression in human A375 cells at 30 uM after 8 hrs by Western blot analysis. In kind it is cell-based. Conditions: A-375.
Data set [25] can be described thus: Decrease in NFkappaB-mediated c-FLIP gene expression in human A375 cells at 30 uM after 8 hrs by Western blot analysis. In kind it is cell-based. The settings on record: A-375.
The test system of data set [26] is A-375. The data set can be described thus: Activation of caspase 3 in human A375 cells assessed as cleavage of substrate PARP at 30 uM by Western blot analysis. The format is functional, cell-based. An outline of the steps: as §3

As for `COc1cc(/C=C/C(=O)CC(=O)/C=C/c2ccc(O)c(OC)c2)ccc1O` [CURCUMIN], the results for the Activity in the data set on A-375 [1], in the data set with A-375 [2] and in the data set on A-375 [3] were 3.4%, 80% and 10.3%, respectively.

As usually defined, the inhibition is the percentage by which the read-out fell short of the control. On to `C[C@H](/C=C/[C@@]1(O)[C@H](CO)CC(=O)CC1(C)C)O[C@@H]1O[C@H](CO)[C@@H](O)[C@H](O)[C@H]1O` [LAUROSIDE B], for which the inhibition entry with A-375 [4] was “tde”; with WM-115 [5], “tde”; with SK-MEL-28 [6], “tde”; in the data set with A-375 [7], “Dose-dependent effect”; in the data set with WM-115 [8], “Dose-dependent effect”; in the data set with SK-MEL-28 [9] it was “Dose-dependent effect”. The inhibition in the data set on A-375 [19] worked out at 6%; with A-375 [20], 20%; with A-375 [21] it was 60%; in the data set with A-375 [22], 86%; in the data set on A-375 [23] it was 100%. Moreover, the inhibition at 30 µM in the data set with A-375 [10] is 65%; in the data set on WM-115 [11] it was 50%; with SK-MEL-28 [12], 33%. Besides, the Activity result in data set [13] is “Non-toxic”; in the data set on A-375 [14] it was 0.6%; in the data set with A-375 [15], 35%; in the data set with A-375 [16], 5.1%; with A-375 [17], “tde”; in the data set on A-375 [18], “tde”. For the same compound, the outcome (in data set [24]; in data set [25]; in the data set with A-375 [26]) was Active.
